# XBP1 UPR activ: activators of adaptive XBP1 UPR arm, primary screen, cell-based, CHO-XBP1 luciferase reporter, luminescence, uHTS | IRE1-XBP1 UPR activation; percent of tunicamycin response, DMSO as zero | activation, % at 20 µM | 0.33% of 330,000 active;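 active means versus positive control, 20 µM dose yields 30% or more activation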
#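 Material: CHO-XBP1 cells stably carrying IRE1-XBP1-driven luciferase reporter / Amount: 1000 cells per well / Compound: 20 µM, 1% DMSO / Times: 6 h treatment, 37 °C / Detection: luciferase luminescence / Measure: % activation of reporter signal versus tunicamycin and DMSO controls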
# UPR CHOP act: activators of apoptotic CHOP UPR arm, primary screen, cell-based, CHO-CHOP luciferase reporter, luminescence, uHTS; activation, % at 10 µM; UPR activation; percent of tunicamycin response over DMSO baseline; 0.34% of 330,000 active;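 active means at 10 µM dose, activation of 40% or more, normalized to positive control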
#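 Assay system: CHO cells with stable CHOP pathway luciferase reporter; Buffer or medium: F12 plus 10% serum; Times: 16-18 h cell attachment, then 6 h compound exposure, 37 °C; Signal: luciferase luminescence; Read-out basis: percent activation relative to tunicamycin control; Control set: tunicamycin high control, DMSO low control.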
# Lipid droplet: inhibitors of hepatocyte lipid droplet formation, primary screen, imaging, high-throughput imaging, BODIPY stain; AML12 mouse hepatocytes, oleate lipid droplets; inhibition, % at 6.5 µM; 0.4% of 240,000 active;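 active means lipid droplet intensity inhibited by at least 50%, with more than 500 cells counted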
#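 System: AML12 hepatocytes (mouse). Probe or stimulus: oleic acid at 100 µM to induce lipid droplet formation. Times: overnight treatment with compound plus oleate. Detection: Image-based BODIPY and DAPI two-channel analysis. Evaluation: percent inhibition of filter-corrected integrated lipid droplet intensity per well.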
# ANO1 block: TMEM16A chloride channel inhibitors, primary screen, cell-based, HTS; HEK293 TMEM16A/YFP iodide influx fluorescence, ionomycin; normalized B-score (activity score, 25-100; higher = stronger inhibition) at 10 µM; 1.2% of 310,000 active; AID 588511, 2011;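 active means ratio plate-corrected score three or more library SD toward inhibition, starting fluorescence score within five deviations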;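 further: score derived from kinetic fluorescence span divided by baseline fluorescence per well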
# Target sequence (Q8BHY3 whole entry, looked up): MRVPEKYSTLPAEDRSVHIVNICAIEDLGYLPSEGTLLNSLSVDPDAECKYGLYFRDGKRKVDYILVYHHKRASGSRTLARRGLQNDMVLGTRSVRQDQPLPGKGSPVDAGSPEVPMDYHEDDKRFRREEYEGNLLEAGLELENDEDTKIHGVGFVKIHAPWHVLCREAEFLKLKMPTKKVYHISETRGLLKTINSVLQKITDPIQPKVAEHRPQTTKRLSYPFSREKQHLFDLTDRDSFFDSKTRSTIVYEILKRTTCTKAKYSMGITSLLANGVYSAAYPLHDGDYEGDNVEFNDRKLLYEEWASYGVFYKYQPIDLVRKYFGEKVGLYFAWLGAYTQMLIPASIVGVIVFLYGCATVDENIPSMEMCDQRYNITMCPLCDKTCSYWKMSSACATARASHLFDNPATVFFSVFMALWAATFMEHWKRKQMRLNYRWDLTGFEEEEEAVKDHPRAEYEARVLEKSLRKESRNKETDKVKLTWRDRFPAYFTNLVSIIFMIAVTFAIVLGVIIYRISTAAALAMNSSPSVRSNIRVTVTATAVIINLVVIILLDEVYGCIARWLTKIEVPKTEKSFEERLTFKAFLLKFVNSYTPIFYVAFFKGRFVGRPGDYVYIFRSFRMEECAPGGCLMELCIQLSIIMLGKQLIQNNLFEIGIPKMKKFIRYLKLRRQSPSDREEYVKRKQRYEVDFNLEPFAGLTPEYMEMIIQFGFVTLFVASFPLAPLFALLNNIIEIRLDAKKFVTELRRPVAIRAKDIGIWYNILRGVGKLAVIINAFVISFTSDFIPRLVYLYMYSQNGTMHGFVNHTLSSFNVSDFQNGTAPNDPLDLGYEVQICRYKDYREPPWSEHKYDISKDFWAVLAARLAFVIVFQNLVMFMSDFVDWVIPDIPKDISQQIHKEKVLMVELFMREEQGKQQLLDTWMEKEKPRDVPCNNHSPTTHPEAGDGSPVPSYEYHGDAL
# CHOP inh: inhibitors of CHOP promoter induction, primary screen, cell-based, unfolded protein response, luciferase reporter; 3.8% of 220,000 active; inhibition, % at 10 µM; CHO-K1 CHOP-promoter luciferase, tunicamycin-induced, 15-18 h;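 active means compounds that reduced the stress-induced luciferase reporter signal by more than about 70% of percent inhibition, limit read from the data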
# TMEM16A act: TMEM16A chloride channel activators or potentiators, primary screen, cell-based, HTS. Anoctamin-1 (Mus musculus), Q8BHY3. HEK293 TMEM16A/YFP-H148Q/I152L, iodide quench fluorescence; hits give low values. B-score at 10 µM. 0.3% of 340,000 active;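 active means fluorescence-ratio B-score plate-corrected deviation score at least 3 library SD below zero, with starting fluorescence score within 5 deviations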;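 further: channel opened by trigger with iodide after compound preincubation; score built on the fluorescence ratio of max minus min over baseline; more negative score means more quench and so TMEM16A activation or potentiation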
# Hits are given with their value; 0 = inactive; - = no result given. Shown are actives, neighbours in structure and some others; about 4.2% of the full set was active somewhere.
SMILES,XBP1 UPR activ,UPR CHOP act,Lipid droplet,ANO1 block,CHOP inh,TMEM16A act
C#CCn1c(S(=O)(=O)Cc2ccccc2Cl)nc(-c2ccccc2)c1-c1ccccc1,0,0,0,0,80.4,0
COc1ccccc1C(=O)NCCC(=O)N(C)CC(=O)Nc1ccc(N2CCOCC2)cc1,0,0,-,0,-,0
O=C(COC(=O)C1CSC2(c3ccc(F)cc3)CCC(=O)N12)NC(=O)NC1CCCC1 (stereo not given),0,0,0,0,73,0
CC(C)(C)NC(=O)CSc1nc2ccccc2n1-c1ccccc1,0,0,0,0,71,0
CC1CCCCC12NC(=O)N(CC(=O)c1ccc(Cl)s1)C2=O (stereo not given),0,0,0,0,-,0
C/C(=N\Nc1ccc([N+](=O)[O-])cc1)c1ccc(N)cc1,-,-,0,0,0,0
CCCCCC1CC(CC(=O)Nc2ccc([N+](=O)[O-])cc2)OC1=O (stereo not given),0,0,0,0,91,0
Cn1nnnc1SC1CC(=O)N(c2ccccc2)C1=O (stereo not given),0,0,-,0,0,0
CCCc1nc2ccc(NC(=O)c3cccs3)cc2c(=O)n1Cc1ccc(Cl)cc1,0,0,0,0,0,0
O=C(Nc1ccccc1)Nc1nnc(CSCc2ccccc2Cl)s1,0,0,0,0,90.2,0
Cc1ccc(N(C)C(=O)N2CCN(S(=O)(=O)c3ccc(C)c(C)c3)CC2)cc1,0,0,0,0,73.4,0
COc1ccc(-c2nc(-c3ccccn3)no2)cc1,0,0,0,0,101,0
Cc1ccc(NC(=O)Nc2nnc(-c3ccccc3)o2)cc1,0,0,0,0,0,0
CN1CCN(S(=O)(=O)c2ccc(Sc3nnnn3-c3ccccc3)c([N+](=O)[O-])c2)CC1,0,0,0,0,107,0
O=[N+]([O-])c1cc(C(F)(F)F)ccc1NCCCCNS(=O)(=O)c1ccc2ccccc2c1,0,0,-,0,83,0
C[C@H]1CN=C(Nc2ccccc2)N1CC1CCCCCC1,0,0,0,0,-,-6.7
Cc1cc(C)cc(NC(=O)CCc2nc3sc4c(c3c(=O)[nH]2)CCCC4)c1,0,0,-,0,-,0
Cc1c(N/N=C(\C#N)C(=O)c2ccccc2)c(=O)n(-c2ccccc2)n1C,-,-,0,-,0,0
O=C(CSc1nnc(-c2ccncc2)n1-c1ccc(Cl)cc1)NCc1cccs1,0,0,-,0,0,0
CCOCc1nnc(NC(=O)C2CC(=O)N(CCc3ccc(F)cc3)C2)s1 (stereo not given),0,0,0,0,-,0
O=C(CN1C(=O)NC2(CCCC2)C1=O)OCC(=O)c1cccc(Cl)c1,0,0,-,-,-,0
O=C(CC(NC(=O)C(F)(F)F)c1ccccc1)Nc1nnc(CCc2ccccc2)s1 (stereo not given),0,0,0,0,94,0
N#Cc1cc([N+](=O)[O-])ccc1NC(=O)COC(=O)CN1C(=O)C2CCCCC2C1=O (stereo not given),0,0,-,-,-,0
CC1(c2ccc(NC(=O)c3ccccc3F)cc2)CC1(Cl)Cl (stereo not given),0,0,0,0,-,0
c1coc(-c2nc3c4c5c(sc4ncn3n2)CCCC5)c1,0,0,0,0,78.9,0
SMILES,XBP1 UPR activ,UPR CHOP act,Lipid droplet,ANO1 block,CHOP inh,TMEM16A act
Cc1cc(NC(=O)c2cc3n(n2)C(C(F)(F)F)CC(c2ccco2)N3)n(-c2ccccc2)n1 (stereo not given),0,0,0,0,76.5,0
CCOC(=O)c1cccc(NC(=O)Cn2cc3c(n2)CCC(C)C3)c1 (stereo not given),0,0,0,0,83,0
CCOc1ccc(C2=CC(=O)C[C@H](c3ccc(OC)cc3)C2)cc1,0,0,-,-,-,0
COc1cc2c(cc1NC(=O)C(c1ccccc1)c1ccccc1)CCCC2,0,0,0,0,0,0
CC(C)c1ccccc1NC(=O)COC(=O)CCN1C(=O)/C(=C\C=C\c2ccccc2)SC1=S,0,0,0,0,75.5,0
O=C(Nc1nnc(SCc2ccc(F)cc2)s1)c1ccc2ncsc2c1,-,-,0,-,73,0
CNc1nc(Sc2ccccc2)cc(C(F)(F)F)n1,0,0,-,0,0,0
Cc1cc(NC(=O)CSc2nnc(-c3ccncc3)n2C)n(-c2ccccc2)n1,0,0,0,0,0,-4.91

# Screening data as filed in PubChem.
